Series [1] is described as follows: Partition coefficient (logP). In kind it is physicochemical. To be noted: octanol/water. The gist of the method: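 Octanol/water partition measured as log P by the Minick method. For some reference progestins, log P was also measured by shake flask.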
For series [2], the target named is T1, Progesterone receptor (Rattus norvegicus) (UniProt Q63449).
T1 sequence (whole entry): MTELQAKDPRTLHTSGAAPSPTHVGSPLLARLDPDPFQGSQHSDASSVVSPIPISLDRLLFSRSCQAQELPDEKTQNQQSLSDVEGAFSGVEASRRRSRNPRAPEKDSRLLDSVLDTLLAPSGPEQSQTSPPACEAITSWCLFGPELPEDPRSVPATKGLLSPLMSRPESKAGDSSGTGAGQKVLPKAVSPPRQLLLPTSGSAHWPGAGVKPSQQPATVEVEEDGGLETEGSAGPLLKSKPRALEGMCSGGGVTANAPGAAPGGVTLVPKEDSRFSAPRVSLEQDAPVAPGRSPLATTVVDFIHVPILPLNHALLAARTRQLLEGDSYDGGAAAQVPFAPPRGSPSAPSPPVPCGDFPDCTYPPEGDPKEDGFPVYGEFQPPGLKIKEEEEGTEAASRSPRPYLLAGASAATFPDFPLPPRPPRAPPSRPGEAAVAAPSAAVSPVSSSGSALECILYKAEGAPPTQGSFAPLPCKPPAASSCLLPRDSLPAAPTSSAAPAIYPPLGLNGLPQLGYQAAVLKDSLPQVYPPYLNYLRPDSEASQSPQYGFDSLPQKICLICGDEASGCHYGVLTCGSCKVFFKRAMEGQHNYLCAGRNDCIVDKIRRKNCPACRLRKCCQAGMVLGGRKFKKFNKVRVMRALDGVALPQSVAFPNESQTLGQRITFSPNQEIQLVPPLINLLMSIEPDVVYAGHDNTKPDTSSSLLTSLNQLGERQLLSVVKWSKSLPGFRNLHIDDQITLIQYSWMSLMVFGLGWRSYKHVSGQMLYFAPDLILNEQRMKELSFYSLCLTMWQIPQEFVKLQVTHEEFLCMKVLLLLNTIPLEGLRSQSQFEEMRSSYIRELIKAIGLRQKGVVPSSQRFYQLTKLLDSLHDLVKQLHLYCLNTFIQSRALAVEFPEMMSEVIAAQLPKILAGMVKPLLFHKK
The series can be described thus: Tissue distribution in uterus/muscle 1 hr after [18F]4 injection into estrogen-primed immature rats co-injected ORG 2058 (uterine uptake blocker). In kind it is functional, tissue-based. The gist of the method: (§1)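 Blocking group: estrogen-primed immature female Sprague-Dawley rats (estradiol 5 μg s.c. ×2 days, used 24 h later). ORG 2058 18 μg was co-injected with the tracer dose iv via tail vein, 0.2 mL injection volume in 10% ethanol/saline. Killed 1 h later; tissues weighed and gamma-counted. Results as %ID/g or ratios, mean ± SD, n = 5.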

Series [3] addresses T1, Progesterone receptor (Rattus norvegicus). The series can be described thus: Tissue distribution in lung 1 hr after [18F]4 injection into estrogen-primed immature rats at low dose. In kind it is functional, tissue-based. The essentials: (§2)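 Estrogen-primed immature female Sprague-Dawley rats (estradiol 5 μg s.c. daily ×2, used 24 h later) were given a reduced tracer dose of 30 μCi in 0.04 mL 10% ethanol/saline, tail vein iv, under ether. Decapitated at 1 h; organs weighed and gamma-counted. Results as %ID/g or uterus/tissue ratio, mean ± SD, n = 5.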

The target is the same in series [4]. The series can be described thus: Tissue distribution in uterus 1 hr after [18F]-4 injection into estrogen-primed immature rats co-injected with uterin uptake blocker (ORG 2058). In kind it is functional, tissue-based. The essentials:
as §1

For series [5] the target is unchanged. The series can be described thus: Tissue distribution in liver 1 hr after [18F]4 injection into estrogen-primed immature rats co-injected with uterine uptake blocker (ORG 2058). In kind it is functional, tissue-based. The gist of the method:
as §1

The target is the same in series [6]. The series can be described thus: Tissue distribution in kidney 1 hr after [18F]4 injection into estrogen-primed immature rats at low dose. In kind it is functional, tissue-based. The gist of the method:
as §2

Series [7] shares this target. The series can be described thus: Tissue distribution in fat 1 hr after [18F]4 injection into estrogen-primed immature rats co-injected with uterine uptake blocker (ORG 2058). The class given is functional, tissue-based. To be noted: Adipose tissue. The gist of the method: as §1
Series [8] has the same target. The series can be described thus: Tissue distribution in kidney 1 hr after [18F]4 injection into estrogen-primed immature rats at normal dose. The class given is functional, tissue-based. The essentials:
(§3)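 Female Sprague-Dawley rats, 23 days old, primed with estradiol 5 μg s.c. in 20% ethanol/sunflower oil on two days and used 24 h later. Under ether, they received 51 μCi tracer (30 Ci/mmol) iv via the tail vein in 0.1 mL 10% ethanol/saline. Killed by decapitation at 1 h; tissues weighed and gamma-counted. Results as %ID/g or tissue ratios, mean ± SD, n = 5.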

For series [9] the target is unchanged. The series can be described thus: Tissue distribution in blood 1 hr after [18F]4 injection into estrogen-primed immature rats at low dose. The class given is functional, tissue-based. The gist of the method:
as §2

The target is the same in series [10]. The series can be described thus: Tissue distribution in ovaries 1 hr after [18F]4 injection into estrogen-primed immature rats co-injected with uterine uptake blocker (ORG2058). In kind it is functional, tissue-based. Particulars: Female gonad. The gist of the method: as §1
The target is the same in series [11]. The series can be described thus: Tissue distribution in uterus/blood 1 hr after [18F]4 injection into estrogen-primed immature rats at low dose. In kind it is functional, tissue-based. The gist of the method: as §2
Series [12] has the same target. The series can be described thus: Tissue distribution in kidney 1 hr after [18F]4 injection into estrogen-primed immature rats co-injected with uterine uptake blocker ([…]). In kind it is functional, tissue-based. The essentials:
as §1

Series [13] has the same target. The series can be described thus: Tissue distribution in brain 3 hr after [18F]4 injection into estrogen-primed immature rats. The class given is functional, tissue-based. The gist of the method:
(§4)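 Immature female Sprague-Dawley rats, estradiol-primed (5 μg s.c. in 20% ethanol/sunflower oil, two successive days, used 24 h later). Tracer (30 Ci/mmol) in 10% ethanol/saline was injected iv into the tail vein under ether anesthesia. Animals were decapitated 3 h postinjection; organs weighed and gamma-counted. %ID/g, mean ± SD, n = 5.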

Series [14] has the same target. The series can be described thus: Tissue distribution in uterus/blood 3 hr after [18F]4 injection into estrogen-primed immature rats at low dose. In kind it is functional, tissue-based.
For series [15] the target is unchanged. The series can be described thus: Tissue distribution in muscle 1 hr after [18F]4 injection into estrogen-primed immature rats at low dose. In kind it is functional, tissue-based. The gist of the method:
as §2

Series [16] has the same target. The series can be described thus: Tissue distribution in ovaries 3 hr after [18F]4 injection into estrogen-primed immature rats. In kind it is functional, tissue-based. Particulars: Female gonad. The gist of the method: as §4
For series [17] the target is unchanged. The series can be described thus: Tissue distribution in liver 3 hr after [18F]-4 injection into estrogen-primed immature rats. The class given is functional, tissue-based. The essentials:
as §4

Series [18] has the same target. The series can be described thus: Relative binding affinity for progesterone receptor compared to R5020.
Series [19] has the same target. The series can be described thus: Tissue distribution in uterus/muscle 1 hr after [18F]4 injection into estrogen-primed immature rats at normal dose. The class given is functional, tissue-based. The essentials: as §3
Series [20] shares this target. The series can be described thus: Tissue distribution in liver 1 hr after [18F]4 injection into estrogen-primed immature rats at low dose. The class given is functional, tissue-based. The gist of the method: as §2
The target is the same in series [21]. The series can be described thus: Tissue distribution in uterus 1 hr after [18F]4 injection into estrogen-primed immature rats at low dose. The class given is functional, tissue-based. The gist of the method:
as §2

Series [22] shares this target. The series can be described thus: Tissue distribution in muscle 3 hr after [18F]4 injection into estrogen-primed immature rats. The class given is functional, tissue-based. The gist of the method: as §4
Series [23] has the same target. The series can be described thus: Tissue distribution in liver 1 hr after [18F]4 injection into estrogen-primed immature rats at normal dose. The class given is functional, tissue-based. The gist of the method:
as §3

Series [24] shares this target. The series can be described thus: Tissue distribution in fat 1 hr after [18F]4 injection into estrogen-primed immature rats at normal dose. Particulars: Adipose tissue. In kind it is functional, tissue-based. The gist of the method: as §3

Data on two molecules can be found in ChEMBL document CHEMBL1126647, “Fluorine-18-labeled progestin ketals: synthesis and target tissue uptake selectivity of potential imaging agents for receptor-positive breast tumors” (J Med Chem, 1993).

In general, logP refers to the decadic logarithm of the partition coefficient of the neutral form, usually between octanol and water.

Take `C[C@@]1(c2ccc(F)cc2)O[C@@H]2CC3C4CCC5=CC(=O)CC[C@@H]5C4CC[C@]3(C)[C@]2(C(=O)CO)O1` (stereo partly drawn): the logP in [1] was found to be 4.92. Moreover, the uterus/muscle ratio amounted to 2.42 in series [2] and 8.2 in series [19]. Also, the Injected dose/g in series [3] was determined as 0.72%; in series [4] it was 0.86%; in series [5], 3.56%; in series [6], 1.57%; in series [7], 2.76%; in series [8], 1.42%. Besides, the Injected dose/g in series [9] amounted to 0.28%; in series [10], 1.37%; in [12], 1.28%; in series [13], 0.06%; in series [15] it was 0.464%; in [16], 1.78%. For the same molecule, the Injected dose/g came out at 1.36% in series [17]; 3.93% in series [20]; 4.06% in series [21]; 0.16% in [22]; 4.25% in [23]; 3.53% in series [24]. Further, the uterus/blood ratio is 14.5 in [11] and 38 in series [14]. The molecule further displayed a relative binding affinity (RBA) in series [18] of 240.
As for `CC(=O)[C@@]12O[C@](C)(c3ccc(F)cc3)O[C@@H]1CC1C3CCC4=CC(=O)CC[C@]4(C)C3CC[C@@]12C` (stereo partly drawn), the logP in series [1] was 5.71. Moreover, the values for the uterus/muscle ratio in series [2] and in series [19] were 1.69 and 3.85, respectively. Moreover, the Injected dose/g in series [3] was 1.46%; in [4] it was 1.27%; in series [5], 3.16%; in series [6] it was 2.27%; in series [7], 3.77%; in [8], 2.18%. Further, the Injected dose/g in series [9] stood at 0.52%; in series [10], 2.29%; in series [12], 2.18%; in series [13] it was 0.2%; in series [15] it was 0.82%; in series [16], 2.19%. Moreover, the Injected dose/g in series [17] turned out to be 1.93%; in series [20], 3.62%; in series [21], 3.3%; in series [22], 0.49%; in series [23], 3.41%; in series [24], 5.76%. Besides, the uterus/blood ratio in [11] amounted to 6.34; in series [14], 7.57. Besides, the relative binding affinity (RBA) in series [18] amounted to 53.
